The sample as a whole holds a higher share of hits than the screen did.
Cl transport mod – KCC2 cotransporter modulators, thallium flux, primary screen, cell-based, HEK293 KCC2, FluoZin-2 fluorescence, MLSMR; Solute carrier family 12 member 5 (Homo sapiens), Q9H2X9; KCC2 cells, thallium flux FluoZin-2 fluorescence; B-score of Tl+ flux slope (higher = more flux/activation; lower = inhibition) at 10 µM; hit rate 2.2% among 190,000;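 active means thallium flux slope and its plate-corrected score both differing from the plate sample mean at a set confidence after two filtering rounds, in either direction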;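 further: slope of fluorescence scaled to starting intensity during 10 to 20 s after thallium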
p-CIP stab down – p/CIP-EGFP fusion destabilizers, primary screen, fluorescence, F442A cells. 16 h. Q05BA5. decrease of EGFP signal, % at 10 µM. hit rate 0.01% among 290,000;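 active means EGFP signal decrease of at least 30% at 10 µM or well 3 SD below plate mean, unless failing retest; inactive means the rest, including hits failing retest or dose response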
Target sequence (Q05BA5 1-1403): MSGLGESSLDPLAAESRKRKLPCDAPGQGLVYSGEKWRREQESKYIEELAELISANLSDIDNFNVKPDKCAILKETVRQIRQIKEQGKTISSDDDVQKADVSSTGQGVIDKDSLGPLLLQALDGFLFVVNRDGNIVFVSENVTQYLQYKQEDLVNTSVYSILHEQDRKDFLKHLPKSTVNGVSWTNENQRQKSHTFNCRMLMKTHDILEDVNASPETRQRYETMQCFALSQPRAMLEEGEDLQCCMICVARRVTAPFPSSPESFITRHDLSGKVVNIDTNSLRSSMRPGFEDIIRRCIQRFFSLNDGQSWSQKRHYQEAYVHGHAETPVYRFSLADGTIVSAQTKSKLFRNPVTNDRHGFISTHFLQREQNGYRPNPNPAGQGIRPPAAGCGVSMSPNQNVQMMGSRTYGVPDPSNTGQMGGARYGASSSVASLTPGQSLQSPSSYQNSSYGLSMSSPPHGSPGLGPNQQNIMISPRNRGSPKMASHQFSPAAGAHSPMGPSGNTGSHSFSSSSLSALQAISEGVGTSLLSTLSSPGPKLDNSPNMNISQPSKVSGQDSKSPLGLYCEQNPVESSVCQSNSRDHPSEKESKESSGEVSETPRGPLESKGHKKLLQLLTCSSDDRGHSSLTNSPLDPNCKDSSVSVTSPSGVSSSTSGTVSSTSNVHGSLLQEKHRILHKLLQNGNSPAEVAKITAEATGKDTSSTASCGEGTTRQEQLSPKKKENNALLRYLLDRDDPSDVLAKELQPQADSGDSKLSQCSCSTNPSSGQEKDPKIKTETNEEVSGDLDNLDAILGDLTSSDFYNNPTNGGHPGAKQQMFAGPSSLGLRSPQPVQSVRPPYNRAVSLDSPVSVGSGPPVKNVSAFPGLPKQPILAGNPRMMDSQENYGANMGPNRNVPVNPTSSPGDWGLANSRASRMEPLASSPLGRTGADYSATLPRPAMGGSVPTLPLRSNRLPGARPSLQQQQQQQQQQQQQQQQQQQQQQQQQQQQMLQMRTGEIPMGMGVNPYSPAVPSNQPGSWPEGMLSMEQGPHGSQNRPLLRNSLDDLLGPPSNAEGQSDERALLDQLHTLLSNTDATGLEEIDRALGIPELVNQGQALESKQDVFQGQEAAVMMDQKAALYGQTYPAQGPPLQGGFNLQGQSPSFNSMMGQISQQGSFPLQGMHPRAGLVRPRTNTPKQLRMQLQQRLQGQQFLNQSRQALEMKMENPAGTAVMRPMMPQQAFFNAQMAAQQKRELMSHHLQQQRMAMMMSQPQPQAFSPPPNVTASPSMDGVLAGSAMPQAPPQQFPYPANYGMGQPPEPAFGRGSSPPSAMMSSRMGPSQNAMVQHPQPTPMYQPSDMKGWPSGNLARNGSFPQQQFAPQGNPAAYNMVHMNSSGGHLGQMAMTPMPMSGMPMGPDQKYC
V-ATPase pH – regulators of yeast V-ATPase proton pumping, primary screen, pHLuorin cytosolic pH fluorescence | S. cerevisiae | response, % at 10 µM | hit rate 0.37% among 350,000 | AID 504577, 2011; in the data active means response mostly above about 7.3%, no sharp cut-off; inactive means mostly below about 5.4%; further: actives read high
Dynein cargo inh – inhibitors of GR-EGFP nuclear translocation, primary screen, dynein cargo transport inhibitor project, imaging, high-content, 3617.4 mouse cells. test concentration mostly 20 µM; stimulated with dexamethasone, 1 µM; active compounds read low. z-score, hits read low. hit rate 0.47% among 220,000;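 active means plate z-score of nuclear minus cytoplasmic receptor signal below a set negative limit, without overly bright fluorescence or cell loss, cut at about -3.5 in these data, passing the limit was not always enough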;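 further: z-score of nuclear minus cytoplasmic ring GR-EGFP intensity difference per well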
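Medium: Induction medium lacking tetracycline, stripped serum | Probe or stimulus: 1.0 µM final dexamethasone stimulus | Schedule: 48 h induction, then 1 h compound, then 30 min agonist, 37 °C | Signal: Automated 10x imaging of fixed Hoechst-stained cells | Evaluation: Per-cell GR-EGFP intensity, nucleus versus surrounding cytoplasmic ring, well-averaged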
ABCB6 inh 2 – ABCB6 transporter inhibitors, primary screen, K562-ABCB6 cells, flow cytometry, MLPCN library; AID 602162, 2011; K562-ABCB6 porphyrin accumulation, 1 h; active compounds read low; fluorescence ratio to DMSO, % at 10 µM; hit rate 0.19% among 360,000; ATP-binding cassette sub-family B member 6 (Homo sapiens), Q9NP58;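 active means fluorescence ratio to DMSO below 75%, the collection mean minus 3 SD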;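 further: signal is porphyrin accumulated inside mitochondria; 100% equals median channel fluorescence of DMSO control wells; lower ratio means ABCB6 inhibition with less porphyrin fluorescence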
The depositor's hits bear a star; x = not tested or not shown.

SMILES	Cl transport mod	p-CIP stab down	V-ATPase pH	Dynein cargo inh	ABCB6 inh 2
COc1ccc(O)c(CN2CCC(n3nccc3NC(=O)CCOc3ccccc3)CC2)c1	x	-11	-5	x	99
O=C(Cn1nnc2ccccc21)OCC(=O)c1ccc(Cl)c(Cl)c1	0.77	-12	1	-1.4	99
COc1ccc(CCNC(=O)CCc2nc3ccccc3[nH]2)cc1OC	0.023	9	14*	-1	102
COC(=O)[C@]12CCCCC=C1N(Cc1ccc(Cl)cc1Cl)C(=O)[C@H](CC(=O)NCc1ccc(OC)c(OC)c1)C2	x	x	x	x	95
COc1ccc(N2C(=O)CC(Sc3nnc(-c4ccccc4)o3)C2=O)cc1 (stereo not drawn)	0.88	-14	0	-4.1*	92
Clc1ccc(CN(Cc2ccc(Cl)cc2)c2nn[nH]n2)cc1	-5.9*	-15	3	-0.24	92
O=C1C=CC(=O)N1CCCCCCN1C(=O)C=CC1=O	-1	-32	x	-4*	x
C/C(=N/NC(=O)c1cc2ccccc2cc1O)C1C(=O)c2ccccc2C1=O	-2.8*	-9	-2	-0.87	99
COCCn1c(C)cc(C(=O)CSc2ccc(NC(C)=O)cc2)c1C	1.2	-8	-3	-0.24	97
CCOC(=O)[C@]12CCC=C1N(Cc1cccc3ccccc13)C(=O)[C@H](CC(=O)NCCC(C)C)C2	x	x	x	x	94
O=C(COc1ccccc1)NNC(=S)NC(=O)c1ccc(Cl)cc1Cl	22*	4	x	1	x
CC(C)(C)C(=O)N1CCN(c2ccc(Cl)cc2[N+](=O)[O-])CC1	1.1	-11	2	1.4	99
O=C(Nc1ccccc1)c1nc2ccccc2s1	1.9	2	-3	0.77	98
C[C@H](O)[C@@H]1C(=O)N2CCc3c([nH]c4ccccc34)[C@@H]2C[C@@H]1N(C)C(=O)c1ccco1	x	x	x	x	102
CC1=C(C(=O)OCc2ccccc2)C(c2ccc(Cl)cc2)NC(=O)N1CCCC(=O)O (stereo not drawn)	x	-4	x	x	x
Cc1ccc(NC(=O)CSc2nc(N)cc(=O)[nH]2)cc1S(=O)(=O)N1CCCCC1	x	x	4	x	102
N#Cc1c(-c2cccs2)nc(SCc2ccc(Cl)cc2)[nH]c1=O	-3.5*	-12	-2	-0.018	123
COc1cc(-c2nnc(SCC(=O)Nc3ccc(C(=O)O)cc3)o2)cc(OC)c1OC	x	x	0	x	98
CC(C)(C)C(=O)OCc1nc(-c2ccc(C(F)(F)F)cc2)cs1	0.58	-22	21*	0.032	98
Cc1cccc(NC(=S)NC(=O)c2cccs2)n1	18*	-7	-2	-0.28	99
C=C(C)C1CC=C(C)/C(=N/NC(=S)Nc2ccccc2)C1 (stereo not drawn)	6.5*	-3	-1	-1.1	102
Cc1ccc(OCC(=O)NC(=S)Nc2cccc(C)n2)cc1	8.4*	5	-2	1.1	102
Cc1cc(C)nc(NC(=O)c2cc(-c3ccc4c(c3)OCO4)nc3ccccc23)c1	x	-1	14*	x	103
O=C(Cn1nnc2c(cnn2-c2ccccc2)c1=O)NCc1cccs1	x	-2	3	0.036	98
COC(=O)C1=NN(C(=O)c2ccc(Cl)cc2)C(O)(c2ccccc2)C1 (stereo not drawn)	17*	2	-1	0.55	98
SMILES	Cl transport mod	p-CIP stab down	V-ATPase pH	Dynein cargo inh	ABCB6 inh 2
CC1(C)CC(=S)Nc2ccccc2S1	4.7*	-3	-1	0.13	104
O=S(=O)(Nc1ccccc1N1CCCCC1)c1ccc(Cl)s1	12*	-6	3	-0.057	87
O=C1NC(=O)C(=CC=Cc2ccccc2)S1	x	x	-1	x	101
CCOC(=O)c1c(CSc2ccc(CC)cc2)oc2ccc(O)c(CN(C)C)c12	x	-13	7.6*	x	91
CC(C)(C)C1=CC=C(C(C)(C)C)C(=O)C1=O	x	-5	x	-3.7*	x
COc1cccc(C(=O)CSc2nnc(COc3cccc4cccnc34)o2)c1	-3.5	-6	5	0.9	96
COc1cccc(C(=O)Nc2ccccc2N2CCN(C(=O)c3ccccc3)CC2)c1	x	x	2	x	78
CCOC(=O)c1cn(Cc2ccccc2)nc1-c1ccccc1	x	x	-4	x	101
C=CCn1c(COc2ccc(F)cc2)nnc1SC(C)C(=O)NCC1CCCO1 (stereo not drawn)	x	x	1	x	103
Cc1cccc(S(=O)(=O)NC(=O)C2(C)CCN2C(=O)CCc2ccccc2)c1 (stereo not drawn)	x	x	x	x	94
O=C(NC(=S)N(Cc1ccccc1)Cc1ccccc1)c1ccccc1F	65*	5	-14	-0.051	102
COc1ccc(NC(=O)c2ccc(COc3ccccc3)o2)c(OC)c1	x	11	-1	x	100
Cc1c(C(=O)NCCC2=CCCCC2)sc2ncnc(N3CCCCC3C)c12 (stereo not drawn)	x	1	2	x	87
COC(=O)c1cn(NC(=O)c2cccc(N(C)C)c2)c(=O)c2ccccc12	x	-7	13	0.24	72*
COc1ccccc1/C=C/C(=O)NC(=S)N(C)C1CCCCC1	9.8*	-12	10	3	97
Cc1ccc(C(=O)CC(=O)COc2ccc(Cl)cc2)cc1	21*	3	4	0.0069	101
COC(=O)c1c(NS(=O)(=O)Cc2ccccc2)sc2c1CCCC2	45*	-10	2	-1	104
Cc1nn(CC(=O)NCCCN2CCCC2)c(=O)c2nn(-c3ccccc3)c(C)c12	x	5	-1	x	91
O=[N+]([O-])C1C(c2ccccc2)C12c1ccccc1-c1ccccc12 (stereo not drawn)	x	x	-3	x	101
COc1ccc2nc(N=Nc3ccc(O)c4ccccc34)sc2c1	18*	0	0	1.6	101
CN(C(=O)CSc1nnc(-c2ccc(F)cc2)c2ccccc12)C1CCS(=O)(=O)C1 (stereo not drawn)	1.3	-30	-3	-0.44	99
CC(C)NC(=S)NC(=O)c1ccc(Cl)cc1Cl	29*	9	0	2.6	92
COc1ccc(NC(=O)C2CCN(S(=O)(=O)c3ccc(C)cc3)CC2)cc1OC	x	-7	-2	-0.65	74*
O=C(Cn1cnc2ccccc21)Nc1cccc(S(=O)(=O)N2CCCC2)c1	x	x	-1	x	94
CSCCC(NC(=O)COc1ccccc1)C(=O)NCC(C)(C)N1CCOCC1 (stereo not drawn)	x	x	-1	x	98
COc1cccc(OCC(=O)NN=C2c3ccccc3-c3ccccc32)c1	0.57	-9	-4	-0.61	44*
COc1ccc([C@H]2CC(=O)C=C(c3ccc(F)cc3OCc3ccccc3)C2)cc1OC	x	x	4	x	87
Cc1ccc(N2C(=O)CCC2(C(N)=O)c2ccccc2)cc1 (stereo not drawn)	-0.094	-4	1	-0.13	97
Cc1ccc2nc(NC(=S)NC(=O)c3cccs3)sc2c1	9.2*	-8	x	0.48	104

Bioassay records: PubChem BioAssay, several laboratories
